Results from different studies.
Each line is one published result; the experiments were not run side by side.
Target: Focal adhesion kinase 1 (PTK2, Homo sapiens, UniProt Q05397)

CN1CC(Oc2cnc(C#N)cc2-c2ccn3nc(NC(=O)C4CC4)cc3c2)C1 — inhibition (enzyme activity; inhibitor; 1 µM): 1%
Cc1[nH]c(/C=C2\C(=O)Nc3ccc(F)cc32)c(C)c1C(=O)N[C@H]1CCN(C(=O)N(C)C)C1 — remaining activity (enzyme activity; inhibitor; 0.1 µM): 88%
Cc1cnc(NC2CCOCC2)nc1-n1cnc(C(=O)NC(CN)c2cc(F)cc(Cl)c2)c1 (centres unmarked) — remaining activity (enzyme activity; inhibitor; radiometric; 1 µM): 102%
CC(C)(C)c1nc2c(s1)c1nc(N)ncc1c1ccc(NS(=O)(=O)c3c(F)cccc3F)c(F)c12 — remaining activity (enzyme activity; inhibitor; radiometric; 1 µM): 99%
COc1cc2ncnc(Nc3ccc(Oc4ccccc4)c(C)c3C)c2cc1OC — inhibition (enzyme activity; inhibitor; 1 µM): -1%
O=c1nc(-c2ccccn2)sc2ccccc12 — remaining binding (binding; competition with immobilised ligand; 1 µM): 90%
CCN(CC)c1ccc(C2=NNC(=O)CC2C)cc1[N+](=O)[O-] (centres unmarked) — remaining activity (enzyme activity; inhibitor; 10 µM): 96%
O=C1NC(=O)c2cc(Nc3ccc(F)cc3)c(Nc3ccc(F)cc3)cc21 — remaining signal (cell-free assay; 0.5 µM): 96%
CNCc1ccccc1-c1csc([C@@H](C)Nc2nc(C)nc3cc(OC)c(OC)cc23)c1 — remaining binding (cell-free assay; competition with immobilised ligand; 1 µM): 86%
Cc1ccc(Nc2nccc(N(C)c3ccc4c(C)n(C)nc4c3)n2)cc1S(N)(=O)=O — inhibition (enzyme activity; inhibitor; 0.3 µM): 4%
Cc1ccc(NC(=O)c2ccc(C)c(C(F)(F)F)c2)cc1C#Cc1nn(C2CCC(O)CC2)c2ncnc(N)c12 (centres unmarked) — remaining signal (cell-free assay; 10 µM): 45%
CCCOc1ccc(OC)c(F)c1C(=O)c1ccc(C(=O)N[C@@H]2CNC[C@H]2NC(=O)c2ccc3[nH]ncc3c2)cc1 — remaining activity (enzyme activity; inhibitor; 10 µM): 103%
CC(=O)Nc1c(C(C)=O)c(=O)n(C)c2nc(-c3ccc(Cl)cc3Cl)c(-c3ccc(Cl)cc3)cc12 — remaining binding (cell-free assay; competition with immobilised ligand; 1 µM): 100%
O=C(Nc1cnn(-c2csc(C(=O)NC3COC3)c2)c1)Nc1ccccc1Cl — remaining activity (enzyme activity; inhibitor; 5 µM): 95.7%
N[C@@H]1CCN(c2nccc(-c3cnn4ncccc34)n2)C1 — remaining signal (cell-free assay; 1 µM): 97%
COc1cc(-c2cc(-c3ccc(N4CCNCC4)cc3)cnc2C)cc(OC)c1OC — inhibition (enzyme activity; inhibitor; 0.1 µM): 26%
CNC(=O)c1cc(Oc2ccc(NC(=O)Nc3ccc(Cl)c(C(F)(F)F)c3)cc2)ccn1 — remaining signal (cell-free assay; 0.5 µM): 102%
CC(=O)N1CCC(c2ccc(C(=O)NC(=N)N)cc2C(F)(F)F)CC1 — remaining binding (cell-free assay; competition with immobilised ligand; 1 µM): 100%
CS(=O)(=O)Nc1cccc(-c2csc(NC(=O)CSc3nc4nccnc4c(=O)n3CCc3ccccc3)n2)c1 — inhibition (enzyme activity; inhibitor; 10 µM): 2%
O=S(=O)(NC1CCC(c2cc(F)ccc2F)(S(=O)(=O)c2ccc(Cl)cc2)CC1)C(F)(F)F (centres unmarked) — remaining binding (cell-free assay; competition with immobilised ligand; 1 µM): 90%
COc1cc(Cl)c(C(=O)N[C@@H](CN[C@H]2CC[C@@H](N)CC2)Cc2ccc(C#N)cc2)cc1-c1ccc(CN[C@H](C)c2ccc(C)cc2)o1 — remaining activity (enzyme activity; inhibitor; 1 µM): 100%
N#CC1(c2ccccn2)CCN(Cc2cc(C(=O)N3CCCC3)c(=O)n3ccccc23)CC1 — remaining binding (cell-free assay; competition with immobilised ligand; 1 µM): 89%
F[C@@H]1CCN(c2nccc(-c3cnn4ncccc34)n2)C1 — remaining signal (cell-free assay; 1 µM): 100%
Cc1ccc(C(=O)NCc2ccsc2)cc1C#Cc1cn(C(C)C)c2ncnc(N)c12 — activity vs control (enzyme activity; inhibitor; 1 µM): 79%
O=C1Nc2ccc(Cl)cc2C1=Cc1cc(Cl)c(O)c(Cl)c1 — remaining signal (cell-free assay; 0.5 µM): 91.5%
C[C@H](c1ccnc(Nc2nc3ccc(-c4cc(N(C)C)ncn4)cc3[nH]2)c1)N1CCN(C(=O)CC(F)(F)F)CC1 — remaining binding (cell-free assay; competition with immobilised ligand; 0.1 µM): 100%
Cc1ccc(C(=O)Nc2ccc(CN3CCN(C)CC3)c(C(F)(F)F)c2)cc1C#Cc1cnc2cccnn12 — remaining activity (enzyme activity; inhibitor; 23.5 nM): 100%
CCOC(=O)c1cc2cc(-c3cc(C(=O)NCc4ccc(C(=O)O)cc4)nn3C)ccc2[nH]1 — remaining binding (cell-free assay; competition with immobilised ligand; 0.1 µM): 94%
COc1cc2nccc(Oc3ccc(NC(=O)c4c5n(n(-c6ccc(F)cc6)c4=O)CCCC5)cc3)c2cc1OC — inhibition (enzyme activity; inhibitor; 0.1 µM): -10%
